Activity calls are given as the source filed them. The calls are words filed in the database; no cut-off is given here.
How the values were obtained:
Assay type in all cases: functional, cell-based
HeLa = assay: Cytotoxicity against human HeLa cells after 72 hrs by WST-1 colorimetric test
In short: (§1)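 WST-1 colorimetric readout, based on cleavage by mitochondrial dehydrogenases. A2058 (4000 cells/well) or HeLa (3000 cells/well) left overnight at 37°C in 5% CO₂, then exposed to compounds at 0–150 μM for 72 h. WST-1 added for 2 h, absorbance at 450 nm read against a background control. Means of at least two independent experiments in triplicate.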

NIH3T3 [1] = assay: (§2) Antiproliferative activity against v-Src transformed mouse NIH 3T3 fibroblast after 72 hrs
In short: (§3)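 NIH 3T3/v-Src fibroblasts seeded at 10⁵/well, left overnight at 37°C in 5% CO₂. Compound exposure 0–150 μM for 72 h. Cells then washed in PBS, trypsinised and counted in a particle counter. Means of at least two independent experiments run in duplicate. IC₅₀ taken from a sigmoidal dose-response fit.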

A2058 = assay: Cytotoxicity against human A2058 cells after 72 hrs by WST-1 colorimetric test; conditions: for IC50: A2058, 72 h; in short: as §1
[2] = as §2; conditions: NIH3T3, 72 h; in short: as §3
NIH3T3 [3] = assay: Antiproliferative activity against v-Src transformed mouse NIH 3T3 fibroblast at 150 uM after 72 hrs; in short: as §3

SMILES	Activity (HeLa)	Activity (NIH3T3 [1])	Activity (A2058)	IC50 (HeLa)	IC50 [2]	IC50 (A2058)	Activity (NIH3T3 [3])
C[C@@H]1N=C(c2ccccc2)c2ccccc2N(Cc2ccc(CP(=O)(O)O)cc2)C1=O	inactive	inactive	inactive	–	–	–	–
C[C@@H]1N=C(c2ccccc2)c2ccccc2N(Cc2ccc(OP(=O)(O)O)cc2)C1=O	–	–	–	21.3 µM	36.6 µM	28.9 µM	–
C[C@@H]1N=C(c2ccccc2)c2ccccc2N(Cc2ccc(OP(=O)(O)OCc3ccccc3)cc2)C1=O	–	–	–	40.5 µM	49.5 µM	61.5 µM	–
CN1C(=O)CN=C(c2ccc(Cl)cc2)c2cc(Cl)ccc21 [RO-54864]	–	–	–	≥ 100 µM	31.9 µM	≥ 100 µM	–
NCCCC[C@@H]1N=C(c2ccccc2)c2ccccc2N(Cc2ccc(CP(=O)(O)O)cc2)C1=O	inactive	inactive	inactive	–	–	–	–
C[C@@H]1N=C(c2ccccc2)c2ccccc2N(Cc2ccc(O)cc2)C1=O	–	–	–	29.3 µM	38.6 µM	27.2 µM	–
C[C@@H]1N=C(c2ccccc2)c2ccccc2NC1=O	inactive	–	inactive	–	–	–	inactive
NCCCC[C@@H]1N=C(c2ccccc2)c2ccccc2N(Cc2ccc(OP(=O)(O)O)cc2)C1=O	–	–	–	≥ 80 µM	≥ 80 µM	33.8 µM	–

Source: ChEMBL document CHEMBL1147842, “Novel 1,4-benzodiazepine derivatives with antiproliferative properties on tumor cell lines” (Bioorg Med Chem Lett, 2007)
